Test [1] in a line: OD615 S. cerevisiae growth inhibition, permissive medium, pilot counter-assay, permissive growth control for S. cerevisiae lifespan shortening project (AID 705;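 active = growth inhibition above 25% in both replicates, a cutoff set 3 SD above the mean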). The conditions noted are these: OD615, 24 h, at 10 µM, hits give high values. A digest of the protocol: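 System: Engineered DeaD yeast | Buffer or medium: SC raffinose/galactose permissive medium | Doses: 10 µM single dose, 0.25% DMSO | Times: 24 h exposure, 30 °C | Measured by: OD615 turbidity read | Read-out: Yeast growth inhibition indicated by reduced 24 h OD615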

Test [2] in a line: Restrictive medium S. cerevisiae growth inhibition, OD615, pilot screen of yeast lifespan reduction project, restrictive growth control (AID 706;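 active = growth inhibition above a set limit, 3 SD over mean compound inhibition, in both replicates, cut at about 43% in these data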;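 also: modified DeaD lifespan yeast strain shifted to restrictive glucose medium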). The following applies: OD615, 48 h, at 10 µM, hits give high values. The method in brief: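 Assay system: engineered S. cerevisiae DeaD strain; Buffer or medium: CSMM-D glucose medium; Dosing: 10 µM compound, 0.25% DMSO; Times: cell pre-growth 4 h, compound exposure 48 h, 30 °C; Detection: absorbance (optical density) measured at 615 nm.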

Test [3] in a line: viability gain of MRP-1-high H69AR cells under doxorubicin, pilot screen, MRP-1 activator project, CellTiter-Glo, duplicate (AID 807;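 active = viability increase at or above a cutoff of the median across tested compounds plus 3 SD, cut at about 8.5% in these data, passing the limit was not always enough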;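 also: compound pretreatment 18-22 h then 72 h combined with doxorubicin; 0% = doxorubicin alone and 100% = vehicle without doxorubicin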). The conditions noted are these: H69AR viability with doxorubicin, CellTiter-Glo luminescence; at 10 µM; hits give high values. For orientation: Cellular ATP, detected with luciferase, serves as a proxy for viable cell number.
Test [4] in a line: growth suppression of beta-catenin knockout HCT116, pilot screen, human colon tumor cells (AID 823;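 active = cell viability at or below a set limit in both duplicate runs, the limit being the all-compound median minus 4 SD, cut at about 23% in these data, passing the limit was not always enough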;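 also: 0% = wells killed by 20 µM Hyamine and 100% = untreated DMSO cell wells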). The conditions noted are these: CellTiter-Glo, 60 h, at 10 µM, hits give low values.
The nature of test [5]: growth suppression of PTEN-deleted HCT116, pilot screen, cell-based, HCT116 clonal line, CellTiter-Glo (AID 824;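 active = viability at or below 27.92% in each of two runs, the all-compound median minus 4 SD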;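 also: 0% = 20 µM Hyamine control and 100% = vehicle cell control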). The conditions noted are these: 60 h, at 10 µM, hits give low values.
The nature of test [6]: inhibitors of the yeast RAM network, pilot screen, dse1pr::URA3 reporter, 5-FOA selection (AID 869).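 Also: 0% = DMSO wells with no growth and 100% = 10 µM 1-NA-PP1 with full growth; RAM network block rescues cells from 5-FOA so hits raise OD615 growth.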 The following applies: S. cerevisiae dse1pr::URA3 5-FOA growth, OD615, 2 d; at 10 µM; hits give high values; strain carries analog-sensitive mutant Cbk1 kinase.
Test [7] can be described thus: RAM signaling pathway blockade in yeast – S. cerevisiae, Pdr1DBD-CYC8 efflux-inhibited sensitized strain, primary screen (AID 1298;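 active = RAM network inhibition above 8.4% in each of two replicates, 3 SD over the compound average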;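 also: 0% = DMSO untreated cells without growth and 100% = 10 µM 1-NA-PP1 full growth; higher means more yeast growth rescued from 5-FOA killing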). The following applies: S. cerevisiae cbk1-as DSE1-URA3 strain, 5-FOA growth OD615, 2 d; at 50 µM; hits give high values.

The values that follow come from PubChem BioAssay.

Unmarked numbers belong to inactive results. Inconclusive results are not listed. Calls of active or inactive are those of the source.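 The calls were made as follows, unless noted: active = inhibition over a set limit, the all-compound mean plus 3 SD, in both replicate runs; inconclusive = over that limit in just one replicate run; inactive = at or under that limit in both runs.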

What is called viability is a read-out of living cells in per cent, often relative to untreated cells. Usually inhibition stands for the drop in the measured response relative to a control, in per cent.

For the molecule `CCC(=O)Nc1c2c(nn1-c1ccc(F)cc1)CS(=O)C2` (stereo unspecified), the growth inhibition in test [1] was -7.18%; in test [2], 1.07%. In addition, the viability increase in test [3] was 0.7%. For the same molecule, the viability in test [4] was 99.2%; in test [5] it was 99.5%. The inhibition in test [6] was 0.265%. The RAM network inhibition in test [7] is 2.18%.
`O=C(Nc1cccc2c1CCCC2)c1ccc(Br)o1`: the growth inhibition in test [1] is -11.8%; in test [2], 6.87%. Further, the viability increase in test [3] is -1.15%. For the same molecule, the viability in test [4] was 79.6%; in test [5], 68%. Further, in test [6], the inhibition was 2.19%. Moreover, the RAM network inhibition in test [7] is 9.1%.
For `OC(COc1ccc(Cl)c2ccccc12)CN1CCN(c2ccccn2)CC1` (stereo unspecified), the results for the growth inhibition in test [1] and in test [2] were -5.89% and -11.6%, respectively. For the same molecule, the viability increase in test [3] was -3.19%. Also, the viability in test [4] was 94.9%; in test [5] it was 95.2%. In test [6], the inhibition was -0.275%. In test [7], the RAM network inhibition is 4.46%.
Consider `COc1ccccc1OCCC(=O)OCC(=O)NC(=O)NC(C)(C)C`, for which the growth inhibition is -2.01% in test [1] and -17.1% in test [2]. Moreover, the viability increase in test [3] is -1.52%. Moreover, the viability in test [4] was 85.7%; in test [5] it was 84.3%. Also, in test [6], the inhibition was 2.56%. Besides, the RAM network inhibition in test [7] was 0.79%.
Turning to `c1ccc(N2CCN(C3CCSC3)CC2)cc1` (stereo unspecified), the figures for the growth inhibition in test [1] and in test [2] were -20.2% and -15.7%, respectively. Also, the viability increase in test [3] was 1.11%. The figures for the viability in test [4] and in test [5] were 96% and 94.3%, respectively. Besides, the inhibition in test [6] is 1.05%. Further, the RAM network inhibition in test [7] is -1.2%.
As to `O=C1N/C(=N/c2ccccn2)SC1Cc1ccccc1` (stereo unspecified), the growth inhibition in test [1] was 0.405%; in test [2], 1.97%. Also, in test [3], the viability increase is 0.48%. Moreover, the viability in test [4] was 102%; in test [5], 93.6%. For the same molecule, the inhibition in test [6] is 3.98%. Further, the RAM network inhibition in test [7] was 6.35%.
`CCn1c(COc2cccc3cccnc23)nnc1SCC(=O)O`: the growth inhibition was -4.3% in test [1] and 8.66% in test [2]. The viability increase in test [3] is -0.53%. For the same molecule, the viability was 95.5% in test [4] and 91.5% in test [5]. For the same molecule, in test [6], the inhibition was 2.12%. For the same molecule, the RAM network inhibition in test [7] is 0.05%.
Take `O=C(NCCCc1ccccc1)c1ccncc1`: the growth inhibition was 1.08% in test [1] and 0.81% in test [2]. Also, in test [3], the viability increase is -0.23%. Further, the figures for the viability in test [4] and in test [5] were 98.4% and 99.4%, respectively. Further, in test [6], the inhibition is 0.45%. For the same molecule, in test [7], the RAM network inhibition was 6.46%.
As for `CCCCNC(=O)CS(=O)Cc1nc(-c2cccc(C)c2)oc1C` (stereo unspecified), the growth inhibition in test [1] was -13.2%; in test [2] it was -6.67%. The viability increase in test [3] is -2.67%. The viability in test [4] was 96.2%; in test [5], 98.1%. Moreover, the inhibition in test [6] is 1.14%. In addition, the RAM network inhibition in test [7] was 0.26%.
As to `COc1ccc(Cl)cc1Nc1cc(C)nc2nc(C)nn12`, the results for the growth inhibition in test [1] and in test [2] were -5.01% and -6.77%, respectively. Also, the viability increase in test [3] was -3.12%. Besides, the viability in test [4] is 103%; in test [5], 94.8%. Moreover, in test [6], the inhibition is -0.515%. Moreover, the RAM network inhibition in test [7] was 3.45%.
For `O=C(CN1CCOc2ccccc21)NC1CC1`, the growth inhibition in test [1] is -8.82%; in test [2], 8.71%. The viability increase in test [3] is -3.71%. In addition, the viability in test [4] was 88.1%; in test [5], 98.8%. Moreover, the inhibition in test [6] is 1.16%. For the same molecule, the RAM network inhibition in test [7] is -0.26%.
`CC1(C)C(c2ccccc2)=[N+]([O-])CN1O`: the figures for the growth inhibition in test [1] and in test [2] were 1.85% and 9.78%, respectively. For the same molecule, in test [3], the viability increase was -2.5%. Also, the viability in test [4] is 107%; in test [5] it was 96.3%. The inhibition in test [6] is -0.14%. Besides, the RAM network inhibition in test [7] was -0.11%.
As to `c1cc(-c2nnc3n2CCC3)[nH]n1`, the values for the growth inhibition in test [1] and in test [2] were 1.95% and -0.075%, respectively. In addition, in test [3], the viability increase is -2.22%. Further, the viability in test [4] is 95.9%; in test [5], 104%. Also, the inhibition in test [6] was 1.51%. Moreover, the RAM network inhibition in test [7] is 2.34%.
For the molecule `Cc1cc(Nc2ccc(Br)cc2F)n2nc(C)nc2n1`, the growth inhibition in test [1] is -19.2%; in test [2], -14.2%. For the same molecule, the viability increase in test [3] was -4.07%. In addition, the viability was 88.3% in test [4] and 86% in test [5]. Also, the inhibition in test [6] is 0.87%. In test [7], the RAM network inhibition was -0.15%.
Regarding `O=C(O)c1cccc(NS(=O)(=O)c2cccc3cccnc23)c1`, the growth inhibition in test [1] was -3.04%; in test [2], -3.79%. Further, the viability increase in test [3] is 0.96%. Further, the viability was 103% in test [4] and 99.8% in test [5]. Moreover, in test [6], the inhibition was 0.655%. Further, in test [7], the RAM network inhibition was 4.37%.
With `O=C1CC(c2ccccc2)CN1C(=O)c1ccccc1` (stereo unspecified), the growth inhibition in test [1] is 2.52%; in test [2] it was -1.8%. In addition, the viability increase in test [3] is 1.53%. For the same molecule, the viability in test [4] was 104%; in test [5] it was 98.6%. In test [6], the inhibition is 2.67%. For the same molecule, in test [7], the RAM network inhibition is 6.11%.
As to `COc1ccc(OC)c2sc(NC(=O)C3=COCCO3)nc12`, the growth inhibition in test [1] is -14.8%; in test [2], 0.525%. The viability increase in test [3] is -2.76%. Also, the viability in test [4] was 93%; in test [5] it was 90.9%. The inhibition in test [6] was 0.98%. For the same molecule, the RAM network inhibition in test [7] was 3.16%.
For the molecule `O=c1cc(-c2c(F)c(F)c(F)c(F)c2F)oc2c(F)c(F)c(F)c(F)c12`, the growth inhibition is -8.86% in test [1] and -6.48% in test [2]. Also, the viability increase in test [3] is -7%. Moreover, the viability was 1.3% (active) in test [4] and 1.25% (active) in test [5]. The inhibition in test [6] is -0.35%. In test [7], the RAM network inhibition is -1.25%.
